Data reported in ChEMBL document CHEMBL4145607, “Tamarixetin Exhibits Anti-inflammatory Activity and Prevents Bacterial Sepsis by Increasing IL-10 Production” (J Nat Prod, 2018).
Activity calls are given as the source filed them.

Experiments:
Mus musculus [1] = assay: Antiseptic activity in Balb/c mouse model of Escherichia coli K1 infection-induced sepsis assessed as reduction in serum endotoxin level at 50 mg/kg, ip pretreated for 1 hr followed by Escherichia coli K1 infection measured after 12 hrs by chromogenic assay; type: functional, organism-based
Outline: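 BALB/c mice dosed i.p. 1 h before i.p. E. coli K1 (1 × 10^6 CFU per mouse), sera taken at 12 h. Serum diluted 10-fold in endotoxin-free PBS, LAL chromogenic end-point assay; background subtracted, quantified against E. coli endotoxin standard, reported as EU·mL−1.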

Mus musculus [2] = assay: Antiseptic activity in Balb/c mouse model of Escherichia coli K1 infection-induced sepsis assessed as increase in survival rate at 1 mg/kg, ip pretreated for 1 hr followed by Escherichia coli K1 infection measured over 72 hrs relative to control; type: functional
Outline: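 BALB/c mice dosed i.p. 1 h before i.p. E. coli K1 strain RS218 (O18:K1:H7) challenge, 1 × 10^7 CFU per mouse, diluted in LB broth; n = 10; survival monitored over 72 h.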

BMDC = assay: Inhibition of LPS-induced immune response in C57BL/6 mouse BMDC assessed as increase in IL10 secretion at 25 uM pretreated for 30 mins followed by LPS-challenge measured after 6 hrs by ELISA; type: functional, cell-based
Outline: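 Bone marrow from 6-week-old female C57BL/6 mice, RBC-lysed, cultured in RPMI-1640/10% FBS with 10 ng·mL−1 rmGM-CSF, 37 °C, 5% CO2; medium refreshed days 3 and 5. DCs pretreated 30 min with compound, then LPS 50 ng·mL−1 for 6 h; supernatant IL-10 by sandwich ELISA; means ± SEM.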

Mus musculus [3] = assay: Antiseptic activity in Balb/c mouse model of Escherichia coli K1 infection-induced sepsis assessed as reduction in bacterial count in kidneys at 50 mg/kg, ip pretreated for 1 hr followed by Escherichia coli K1 infection measured after 12 hrs; type: functional, organism-based
Outline: (§1)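 BALB/c mice dosed i.p. 1 h before i.p. E. coli K1 (1 × 10^6 CFU per mouse); killed at 12 h. Lungs and kidneys removed aseptically into 1 mL sterile PBS, homogenised on ice, diluted 1:1000 in PBS, 10 μL plated on LB agar, 24 h at 37 °C, colonies counted.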

Mus musculus [4] = assay: Antiseptic activity in Balb/c mouse model of Escherichia coli K1 infection-induced sepsis assessed as reduction in bacterial count in lungs at 50 mg/kg, ip pretreated for 1 hr followed by Escherichia coli K1 infection measured after 12 hrs; type: functional, organism-based; outline: as §1

O=c1c(O)c(-c2ccc(O)c(O)c2)oc2cc(O)cc(O)c12
inactive: Activity (Mus musculus [1]) | Activity (Mus musculus [2]) | inhibition (BMDC) | Activity (Mus musculus [3]) | Activity (Mus musculus [4])
